From PubChem
In the library only some 3.7% were active in any assay of this set; here they are far more common.
KCNK3 inh – human KCNK3 channel inhibitors, primary screen, CHO cells, FluxOR thallium flux, B-score. Potassium channel subfamily K member 3 (Homo sapiens), O14649. FluxOR fluorescence; hits give low values. B-score at 10 µM. hit rate 0.84% among 340,000;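 active means B-score under library mean minus 4 SD, starting fluorescence ratio at most library mean plus 5 SD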;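 further: more negative B-score means stronger inhibition of thallium flux through KCNK3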
KCNQ1 pot – potentiators or activators of KCNQ1 channel, primary screen, cell-based, thallium flux, high-throughput | CHO-K1 KCNQ1, thallium flux FluxOR fluorescence; hits give high values | AID 2648, 2010 | Potassium voltage-gated channel subfamily KQT member 1 (Homo sapiens), P51787 | B-score at 10 µM | hit rate 0.35% among 310,000;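 active means fluorescence ratio B-score, a plate-corrected score, at least three library SD, with initial intensity B-score within 5 SD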
Target sequence (P51787 whole entry, looked up): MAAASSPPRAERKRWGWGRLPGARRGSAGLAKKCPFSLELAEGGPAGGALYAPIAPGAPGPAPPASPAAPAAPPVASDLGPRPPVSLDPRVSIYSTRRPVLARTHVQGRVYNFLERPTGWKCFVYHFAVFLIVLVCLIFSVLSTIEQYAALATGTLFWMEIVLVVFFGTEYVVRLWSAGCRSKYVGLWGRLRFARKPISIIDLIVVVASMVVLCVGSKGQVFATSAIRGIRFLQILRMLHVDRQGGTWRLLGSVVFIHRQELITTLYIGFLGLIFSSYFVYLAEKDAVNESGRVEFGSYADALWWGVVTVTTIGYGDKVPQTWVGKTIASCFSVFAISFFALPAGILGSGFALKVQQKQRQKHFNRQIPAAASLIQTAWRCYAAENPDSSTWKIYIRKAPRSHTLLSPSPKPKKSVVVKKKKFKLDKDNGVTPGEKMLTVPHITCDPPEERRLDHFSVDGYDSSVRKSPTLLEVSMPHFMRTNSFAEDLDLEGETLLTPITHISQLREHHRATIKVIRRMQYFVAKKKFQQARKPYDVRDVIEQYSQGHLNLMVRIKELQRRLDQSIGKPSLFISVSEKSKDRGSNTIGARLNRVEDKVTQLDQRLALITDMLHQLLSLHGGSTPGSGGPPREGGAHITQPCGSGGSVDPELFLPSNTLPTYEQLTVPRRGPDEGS
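System: Stable KCNQ1 CHO-K1 line | Incubation: 90 min dye loading and 20 min compound exposure, both at room temperature | Measure: Ratio B score | Medium: Assay buffer for compound exposure, DMSO matched across wells | Compound dosing: Single-concentration screen | Probe or stimulus: K+/Tl+ depolarizing stimulus | Measured by: Kinetic FluxOR fluorescence, 10 s baseline plus 110 s post-stimulus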
Kir21 block – inhibitors of mouse Kir2.1 inward-rectifier potassium channel; HEK293-Kir2.1, FluxOR thallium flux fluorescence; hits give low values; hit rate 0.85% among 310,000; B-score at 10 µM;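 active means fluorescence ratio B-score at or below minus 3 SD of library scores, with starting-brightness B-score within 2 SD, cut at about -4.2 in these data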;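 further: channel flux triggered by added potassium and thallium sulfate stimulus; B-score of peak minus minimum fluorescence over baseline after thallium stimulus; more negative B-score means stronger Kir2.1 block with less thallium influx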
hERG protect – hERG rescue from dofetilide block, primary screen, cell-based, CHO-hERG, FluxOR thallium flux, dofetilide IC70; dofetilide IC70 present; AID 1511, 2009; Voltage-gated inwardly rectifying potassium channel KCNH2 (Homo sapiens), Q12809; hit rate 0.51% among 310,000; activation (rescue from dofetilide block), less the hit threshold, % at 10 µM;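 active means activation above the mean of controls blocked by dofetilide plus 5 SD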;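 further: thallium influx through hERG after potassium depolarization seen as dye fluorescence rise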
KCNK9 block – KCNK9 potassium channel inhibitors, primary screen, HEK293 cells, thallium flux. B-score at 10 µM. hit rate 1.2% among 310,000. Potassium channel subfamily K member 9 (Homo sapiens), Q9NPC2. AID 488922, 2010. FluxOR thallium flux fluorescence; hits give low values;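 active means ratio B-score over 3 SD below the library mean, with starting fluorescence within 5 SD of its mean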;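 further: negative B-score means less thallium flux so channel inhibition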
KCNQ1 block – inhibitors of human KCNQ1 channel, primary screen, cell-based, thallium flux, high-throughput. Potassium voltage-gated channel subfamily KQT member 1 (Homo sapiens), P51787. CHO-K1 KCNQ1, FluxOR thallium flux fluorescence; hits give high values. B-score at 10 µM. hit rate 1.3% among 310,000;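 active means compounds whose thallium flux B-score, printed positive for inhibition, exceeds three library SD while starting fluorescence stays within three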;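 further: channel opened by potassium depolarization with thallium stimulus after 20 min compound exposure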
KCNK9 block conf – KCNK9 potassium channel inhibitors, confirmation, HEK293 cells, thallium flux, duplicate. shares compounds with KCNK9 block. inhibition, % at 10 µM. FluxOR thallium flux fluorescence. hit rate 43% among 4,900;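 active means thallium signal inhibited by more than 5 SD of the compound-free buffer control wells, on both duplicate plates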;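 further: 0% = assay buffer control wells without compound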
Kir2-1 spec – mouse Kir2.1 channel inhibition, confirmation, selectivity assay for KCNK9 modulator project, cell-based, HEK293, thallium flux. shares compounds with KCNK9 block. Kir2.1 cells, FluxOR thallium flux fluorescence. inhibition, % at 10 µM. hit rate 4% among 4,900. AID 492993, 2010;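 active means thallium signal drop more than 5 SD beyond the mean of the no-compound control wells, seen in both duplicate plates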;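 further: signal is fluorescence rise after thallium addition divided by baseline fluorescence; plate controls were assay buffer only for no effect and full block by chlorpromazine control for full effect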
KCNK9 uninduced – thallium flux in non-induced HEK293 cells, confirmation, counter-screen for KCNK9 inhibitor project, cell-based, second counter screen, non-induced KCNK9-HEK293 | FluxOR thallium flux | inhibition, % at 10 µM | shares compounds with KCNK9 block | hit rate 40% among 4,900;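 active means thallium signal drop beyond 5 SD of the untreated control mean, on both duplicate plates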;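 further: plate controls were buffer only IC0 wells for no effect and SID17386958 at its maximal inhibitory level for full effect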
* = called active by the depositor; i = inactive; · = not tested or not shown.

SMILES	KCNK3 inh	KCNQ1 pot	Kir21 block	hERG protect	KCNK9 block	KCNQ1 block	KCNK9 block conf	Kir2-1 spec	KCNK9 uninduced
CC(CC(=O)Nc1cccc(Cl)c1)c1ccccc1 (stereo not given)	i	i	0.23	-15	i	i	·	·	·
O=C(NCC1CCCO1)c1ccc(-c2ccccc2Cl)o1 (stereo not given)	i	i	0.12	-13	i	i	·	·	·
Cc1ccccc1CCN(C(=O)Cn1nnc2ccccc21)C(C(=O)NCC1CCCO1)c1nc2ccccc2n1C (stereo not given)	i	i	0.05	-1	i	i	·	·	·
COc1ccc(NC(=O)CCS(=O)(=O)c2ccccc2Cl)cc1S(=O)(=O)Nc1ccc(Cl)cc1	i	i	-0.02	-8	i	i	·	·	·
COc1ccccc1N(C(=O)NCc1ccccc1)C1=NCC(C)S1 (stereo not given)	i	i	-0.45	-4	i	i	i	i	i
O=C(N/N=C/c1cc(Br)ccc1O)c1ccncc1	i	i	1.7	-20	i	i	·	·	·
Clc1ccc(C2[C@H]3CN(Cc4cccnc4)[C@H](c4ccccc4)C34CC2(c2ccccc2)C4)cn1 (stereo not given in full)	i	i	-1.1	-6	-9.8*	i	30%*	i	35%*
COc1ccc(OCCCCc2c(C)n[nH]c2C)cc1	i	i	-0.28	-12	i	i	·	·	·
O=C(CCc1ccc(S(=O)(=O)N2CCOCC2)cc1)N/N=C/c1ccc(O)c(O)c1O	i	i	0.62	-3	i	i	·	·	·
O=C(NCc1ccccc1)[C@]1(C(F)(F)F)C[C@H](CCc2ccccc2)CCCO1	i	i	-1.5	-8	i	i	i	i	i
O=C(NCC1COc2ccccc2O1)c1ccc(Br)s1 (stereo not given)	i	i	-0.44	-19	i	i	·	·	·
CCCN1Cc2cccc(C(=O)Nc3ccc(C)cc3)c2C1=O	i	i	-2	-11	i	i	·	·	·
COCCN(C(=O)COC(=O)c1ccccc1Oc1ccccc1)c1c(N)n(Cc2ccccc2)c(=O)[nH]c1=O	i	i	0.74	-13	i	i	·	·	·
c1ccc(COc2cccc(CNCc3cccnc3)c2)cc1	i	i	-0.48	-11	i	i	·	·	·
O=C(c1cccs1)N(Cc1ccco1)c1nc(-c2ccc(F)cc2)cs1	-14*	i	-2.2	-6	-14*	6*	64%*	i	48%*
COc1cc(OC)c2ccc(=O)oc2c1C(CCN1CCN(c2ccccc2)CC1)c1ccc(N(C)C)cc1 (stereo not given)	i	i	1.2	-14	i	i	i	i	i
CCCC(=O)OC(C(=O)Nc1cc(C(F)(F)F)ccc1Cl)c1ccccc1 (stereo not given)	i	i	1.1	-12	-13*	i	46%*	i	46%*
C(=N\Nc1cc(N2CCCCC2)ncn1)/c1ccco1	i	i	0.27	-4	i	i	·	·	·
CC1(C)C/C(=N\NC(=S)Nc2ccccc2F)c2cc(O)ccc2O1	i	i	0.63	-11	i	i	·	·	·
Cc1ccc(-c2nc(C3CCN(S(=O)(=O)c4ccc(C(C)(C)C)cc4)CC3)no2)cc1	i	i	0.54	-7	i	i	i	i	i
O=C(O)c1ccc(-c2nc(-c3ccc(Cl)c(Cl)c3)cs2)cc1	i	i	3.1	-2	i	i	i	i	i
CC(C)CCNC(=O)c1c(CSc2ccccc2)noc1C(=O)NCc1ccccc1	i	i	0.25	-9	i	i	i	i	i
